Source: PubChem
TAAR1 antagonist: human TAAR1 antagonism | 360,000 compounds, 1.5% hits | inhibition, % at 3 µM | AID 624466 | CHO RD-HGA16 TAAR1, Fluo-8 calcium fluorescence, antagonist;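 active = inhibition above a per-plate cutoff, the mean inhibition of test compounds on that plate plus 3 SD, cut at about 49% in these data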;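 also: 0% = DMSO plus EC80 beta-PEA response and 100% = DMSO alone without agonist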
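Test system – hTAAR1-expressing CHO RD-HGA16 cells, Gα16-coupled · Also added – β-PEA at EC80 concentration, post-compound challenge · Compound – 3 µM, single point · Incubation – dye loading 75 min at 37 °C, then 30 min room temperature · Measured by – Fluo-8 intracellular calcium dye fluorescence, real-time kinetic reads · Benchmarks – vehicle and agonist controls · Replicates – singlicate, one well per test compound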
MC4R ag barr: agonists of human melanocortin 4 receptor (MC4R) beta-arrestin; AID 540308; P32245; 360,000 compounds, 0.98% hits; U2OS MC4R beta-arrestin complementation, luminescence; percent of melanotan II response, DMSO zero; activation, % at 8.9 µM;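 active = activation above a per-plate cutoff, the mean activation of sample wells on that plate plus 3 SD, cut at about 8% in these data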
Beta2AR agonist: agonists of human beta-2 adrenergic receptor inducing internalization | P07550 | 340,000 compounds, 0.43% hits | Am2.2-beta2AR cells, FAP receptor internalization, flow cytometry | response, % (test concentration not listed);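 active = response above a set limit, near 3 SD of response in nonfluorescent compounds, cut at about 42% in these data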
MC4R antag cAMP: antagonists of human melanocortin 4 receptor (MC4R); P32245; MC4R-expressing cells, MTII-stimulated cAMP, LANCE TR-FRET; inhibition, % at 6.5 µM; 360,000 compounds, 0.48% hits; AID 540295;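 active = inhibition above its plate's cutoff, the mean of tested wells on that plate plus 3 SD, cut at about 29% in these data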;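 also: 0% = Melanotan II alone and 100% = Melanotan II plus saturating MCL0020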
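System – human MC4R-expressing U2OS cells · Also added – Melanotan II · Dosing – one concentration, 6.5 µM nominal · Timing – 30-min compound, 1-h challenge, 1-h detection, room temperature · Measured by – Eu-cAMP/anti-cAMP TR-FRET, emission 671 nm · Replicates – singlicate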
TAAR1 agonist: human TAAR1 agonism; Q96RJ0; CHO RD-HGA16 TAAR1, Fluo-8 calcium fluorescence; vehicle wells 0%, saturating PEA agonist 100%; activation, % at 3 µM; 360,000 compounds, 0.99% hits; AID 624467;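 active = activation above the mean activation of all test compounds in the run plus 3 SD, cut at about 38% in these data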
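Test system: RD-HGA16 (CHO) cells co-expressing Gα16 and hTAAR1 | Doses: Single dose, 3 µM | Schedule: 17-24 h seeding, 75 min 37 °C dye, 30 min RT | Evaluation: % activation from peak over basal fluorescence ratio, DMSO-to-PEA scaled | Technique: Kinetic Fluo-8 calcium fluorescence | Benchmarks: Low control DMSO, high control PEA (EC100)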
m5-HT2A agonist: mouse HTR2A agonism via beta-arrestin recruitment. P35363. CHO-K1 mHTR2A beta-arrestin complementation, luminescence; percent of 30 µM serotonin response. activation, % at 7.6 µM. 360,000 compounds, 0.66% hits. AID 624169;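 active = activation above a run cutoff, the mean activation of all tested compounds plus 3 SD, cut at about 14% in these data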;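 also: 0% = plate median of compound wells and 100% = 30 µM serotonin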
Target sequence (P35363 whole entry, looked up): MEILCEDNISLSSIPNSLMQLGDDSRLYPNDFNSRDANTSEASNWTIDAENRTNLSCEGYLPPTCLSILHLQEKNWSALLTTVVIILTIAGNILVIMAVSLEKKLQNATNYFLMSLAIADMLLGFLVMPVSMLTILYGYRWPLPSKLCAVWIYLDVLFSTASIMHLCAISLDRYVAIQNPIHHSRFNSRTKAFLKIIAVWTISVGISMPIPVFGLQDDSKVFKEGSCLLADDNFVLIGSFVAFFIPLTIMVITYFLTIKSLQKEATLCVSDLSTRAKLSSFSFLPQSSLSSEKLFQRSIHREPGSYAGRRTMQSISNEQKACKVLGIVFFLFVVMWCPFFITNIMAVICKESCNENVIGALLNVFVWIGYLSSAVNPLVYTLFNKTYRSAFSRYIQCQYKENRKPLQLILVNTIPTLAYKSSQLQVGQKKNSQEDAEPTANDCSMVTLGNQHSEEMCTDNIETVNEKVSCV
Starred values were filed as active, the others as inactive; · = not tested or not shown. An excerpt weighted towards active compounds, which were near 4.3% of everything screened.

SMILES	TAAR1 antagonist	MC4R ag barr	Beta2AR agonist	MC4R antag cAMP	TAAR1 agonist	m5-HT2A agonist
Cc1ccc(C(=O)N(CC(=O)Nc2sc(C)c(C)c2C(N)=O)C2CCCC2)cc1	51.2*	-0.6	0.0	6.3	10.9	-0.6
CCn1c2c(n(C(C)=O)c1=O)C[C@@H](c1ccccc1)[C@@H](C)[C@@H](C(=O)N1CCCC1)C2	-19.7	·	·	·	1.2	·
O=C(Nc1ccccc1)C1C2/C=C\CCCCC21 (configuration not stated)	-5.8	-0.3	2.6	7.7	4.2	5.9
Nc1nonc1C(=O)NCCNCc1cc(Br)ccc1OCc1ccccc1F	51.4*	-2.2	-3.4	6.8	40.3*	-5.7
CCC(Sc1nc2ccsc2c(=O)n1Cc1ccc(C(=O)O)cc1)C(=O)Nc1ccc(C)c(Cl)c1 (configuration not stated)	57.5*	-3.4	7.6	21.1	12.4	-0.7
COC(=O)Cc1nnn2c1[C@@H](C)[C@@H](c1ccccc1Br)OC[C@@H]2c1ccccc1	-14.9	·	·	·	4.7	·
C=CCN1C(=O)c2n[nH]c(COC)c2C1c1ccc(F)cc1 (configuration not stated)	-16.9	·	·	·	1.6	·
Cc1ccc(C(=O)/C=C/c2ccccc2[N+](=O)[O-])cc1	-29.1	1.6	62.5*	0.3	0.7	-0.9
COC(=O)c1ccc(NC(=O)COC(=O)CCC2CCCC2)cc1	1.0	0.7	-5.6	-5.0	-1.8	3.8
COc1ccccc1C(=O)Nc1nc(-c2ccc(S(=O)(=O)N3CCOCC3)cc2)cs1	69.3*	-1.2	17.6	8.8	31.3	7.3
COc1cc(C)c(C(=O)Oc2cc(C)c(C(=O)O)c(O)c2)c(O)c1	-2.1	0.5	7.8	11.2	-0.1	1.5
COc1ccc2sc(N(CCCN(C)C)C(=O)c3ccc(S(=O)(=O)N4CCc5ccccc5C4)cc3)nc2c1	9.7	31.6*	31.3	1.8	40.0*	-8.0
CC1CCN(CCCOc2ccc(Br)cc2Cl)CC1	1.6	0.6	-2.4	0.6	39.1*	-10.7
Cc1noc(C)c1CSCC(=O)Oc1ccc(N(C)S(=O)(=O)c2ccc(Cl)cc2)cc1	53.4*	-3.8	-4.0	6.8	5.2	3.5
CCCc1nnc(NC(=O)Cn2c(=O)sc3ccccc32)s1	-0.3	-1.0	-3.6	0.8	46.0*	-6.5
COc1cccc(NC(=O)c2cc(-c3ccc(OC)cc3OC)nc3ccccc23)c1	53.3*	-2.7	-5.8	-5.9	10.4	-5.5
COc1ccc(S(=O)(=O)N2CCCCC2)cc1NC(=O)C1COc2ccccc2O1 (configuration not stated)	57.5*	-1.7	8.9	0.1	5.1	-2.4
CC1=C(C(=O)N(C)C)CC(CC(=O)NC2CC2)C(=O)N1Cc1ccccc1 (configuration not stated)	-13.3	-0.9	·	6.7	6.3	7.5
O=C(NCc1ccccc1)[C@@H]1CCCN1C(=O)[C@@H](NS(=O)(=O)c1ccc(F)cc1F)c1ccccc1	-20.4	·	·	·	0.5	·
CCO[C@@H]1OC(C(=O)NCc2ccccc2)=C[C@H](c2csc3ccccc23)[C@H]1CCCO	54.2*	-0.2	18.1	9.3	24.7	-4.0
CCOc1ccc(CN2CCN(CC(O)Cn3c4ccccc4c4ccccc43)CC2)cc1 (configuration not stated)	-1.8	-0.8	2.0	4.7	2.1	1.7
COc1cccc(CN(C)C(=O)c2cccc(S(=O)(=O)NCc3ccccc3)c2)c1OC	30.9	-1.0	13.7	2.7	11.1	0.4
C=CCCC[C@H]1OC(=O)[C@H](C)NC(=O)[C@H](C(C)C)NC(=O)[C@@H]2CCCN2C(=O)[C@H](Cc2ccccc2)OC(=O)[C@@H](C(C)C)N(C)C(=O)[C@H](C(C)C)NC(=O)C1(C)C	-43.5	·	·	·	-3.0	·
CCCn1c(=O)[nH]c(=O)c2c1nc(-c1ccc(OC(F)(F)C(F)C(F)(F)F)cc1)n2CCOC (configuration not stated)	5.5	10.0*	2.7	9.7	-0.9	-10.6
Cc1cc(C)c2sc(N(CCN(C)C)C(=O)CCS(=O)(=O)c3ccccc3)nc2c1	-3.3	9.2*	1.2	1.9	7.6	-8.0
O=C1C(=C(c2ccccc2)N2CCOCC2)Cc2ccccc21	-6.5	-3.8	·	22.0	1.9	-6.1
Cc1nc2ccccc2cc1OCc1ccccc1	12.2	8.5*	-18.0	-1.7	21.4	2.7
